This passage reports IC50, inhibition and Ki results from ChEMBL document CHEMBL1136288, “A catch-and-release strategy for the combinatorial synthesis of 4-acylamino-1,3-thiazoles as potential CDK5 inhibitors” (Bioorg Med Chem Lett, 2003).

Bounds are passed on as bounds.

Assay [1] concerns the target Cyclin-dependent kinase 2/cyclin A (Homo sapiens, UniProt P24941). The experiment in a line: Ability to inhibit cyclin-dependent kinase 2-cyclin A. The format is protein-complex assay. In short, it runs like this: (§1)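 CDK5/GST-p25 was at 0.5 nM and CDK2/GST-cyclin A at 4 nM. Incubated 30 min at 37 °C, stopped with streptavidin SPA beads/EDTA, and counted. IC50 came from a sigmoidal dose-response fit, averaged when repeated.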

The target in assay [2] is T1, Cyclin-dependent kinase 5/CDK5 activator 1 (Homo sapiens, UniProt Q00535). Kind of assay: Ability to inhibit Cyclin-dependent kinase 5-p35. The class given is protein-complex assay. In short, it runs like this: as §1
Assay [3] deals with T2, Cyclin-dependent kinase 5/CDK5 activator 1 (Homo sapiens) (UniProt Q00535+Q15078). Kind of assay: Inhibition of Cyclin-dependent kinase 5-p35nck5a. The class given is protein-complex assay. The note with it: concentration not given here. In short, it runs like this:
as §1

Assay [4] deals with T2, Cyclin-dependent kinase 5/CDK5 activator 1 (Homo sapiens). Kind of assay: Inhibition of Cyclin-dependent kinase 5-p35nck5a at 20 uM. The format is protein-complex assay.
Assay [5] is described as follows: Specificity for CDK5 over Cyclin-dependent kinase 2-cyclin A.
Assay [6] addresses T1, Cyclin-dependent kinase 5/CDK5 activator 1. The experiment in a line: Inhibition of Tau Protein Kinase II (TPK II). The class given is protein-complex assay. In short, it runs like this: as §1

T1 sequence (Q00535 whole entry): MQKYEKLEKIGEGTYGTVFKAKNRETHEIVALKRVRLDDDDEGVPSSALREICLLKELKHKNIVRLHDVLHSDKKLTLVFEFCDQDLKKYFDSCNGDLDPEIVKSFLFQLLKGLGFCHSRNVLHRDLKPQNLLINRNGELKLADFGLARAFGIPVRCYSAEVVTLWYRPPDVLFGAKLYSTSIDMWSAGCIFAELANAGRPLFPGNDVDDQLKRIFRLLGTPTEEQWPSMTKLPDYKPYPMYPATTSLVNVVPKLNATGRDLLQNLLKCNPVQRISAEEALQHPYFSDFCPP
T1 sequence (Q15078 whole entry, further chain): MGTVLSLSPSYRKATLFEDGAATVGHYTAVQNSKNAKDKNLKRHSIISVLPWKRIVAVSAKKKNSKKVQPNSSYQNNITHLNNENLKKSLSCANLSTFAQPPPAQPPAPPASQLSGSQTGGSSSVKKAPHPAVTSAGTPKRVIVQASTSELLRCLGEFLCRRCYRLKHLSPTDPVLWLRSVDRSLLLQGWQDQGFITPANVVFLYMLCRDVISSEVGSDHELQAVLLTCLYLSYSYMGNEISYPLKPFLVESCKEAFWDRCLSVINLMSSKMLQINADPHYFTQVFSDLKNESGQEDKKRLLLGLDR
T2 sequence (Q00535 whole entry): as the sequence (Q00535 whole entry) above
T2 sequence (Q15078 99-307 partner limits assumed): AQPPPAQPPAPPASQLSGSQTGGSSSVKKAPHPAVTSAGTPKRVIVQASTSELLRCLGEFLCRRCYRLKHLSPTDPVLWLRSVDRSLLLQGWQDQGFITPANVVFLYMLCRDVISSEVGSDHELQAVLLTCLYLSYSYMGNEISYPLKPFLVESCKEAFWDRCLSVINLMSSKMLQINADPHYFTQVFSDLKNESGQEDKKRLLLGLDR

With `O=C(Nc1csc(Cc2ccccc2)n1)NN1CCOCC1`, the IC50 (usually the concentration needed to halve the response being measured) in assay [1] is more than 100 µM; in assay [2] it was 55 µM.
In assay [2], `O=C(Nc1csc(Cc2c(Cl)cccc2Cl)n1)NN(Cc1ccccc1)Cc1ccccc1` came in with an IC50 of more than 100 µM.
In the case of `O=C(Nc1csc(Cc2c(Cl)cccc2Cl)n1)NN1CCCC1`, the IC50 turned out to be 20 µM in assay [1] and 3 µM in assay [2].
The matching figures for `O=C(Nc1csc(-c2ccccc2)n1)NN1CCOCC1`: 6 µM and 9 µM.
`CCONC(=O)Nc1csc(Cc2c(Cl)cccc2Cl)n1`: the IC50 in assay [1] turned out to be 20 µM; in assay [2], 5 µM.
On to `O=C(Nc1csc(COc2ccccc2)n1)NN1CCOCC1`, for which the IC50 is more than 100 µM in assay [1] and 80 µM in assay [2].
Regarding `O=C(Nc1csc(CSc2ccccc2)n1)NN1CCOCC1`, the IC50 in assay [1] and in assay [2] was 30 µM throughout.
Turning to `O=C(Nc1csc(-c2ccc(Cl)cc2)n1)NN1CCOCC1`, in assay [2], the IC50 is more than 100 µM.
On to `O=C(NOc1ccccc1)Nc1csc(Cc2ccccc2)n1`, for which the 50% inhibitory concentration (IC50) is more than 100 µM in assay [1] and 20 µM in assay [2].
For the compound `C=CCONC(=O)Nc1csc(Cc2c(Cl)cccc2Cl)n1`, the half-inhibitory concentration (IC50) in assay [1] came out at 40 µM; in assay [2], 6 µM.
In the case of `CCc1nc(NC(=O)NN2CCOCC2)cs1`, in assay [2], the concentration for half-maximal inhibition (IC50) was more than 100 µM.
Take `O=C(Nc1csc(Cc2ccc(Br)cc2)n1)NN1CCOCC1`: in assay [3], the inhibition (usually the relative decrease from the control value, in per cent) came out at 26%.
As for `O=C(NOc1ccccc1)Nc1csc(Cc2c(Cl)cccc2Cl)n1`, the half-maximal inhibitory concentration (IC50) in assay [1] is more than 100 µM; in assay [2] it was 0.9 µM.
`CNNC(=O)Nc1csc(Cc2c(Cl)cccc2Cl)n1` showed a concentration for half-maximal inhibition (IC50) in assay [2] of more than 100 µM.
As for `COc1ccc(OCc2nc(NC(=O)NN3CCOCC3)cs2)cc1`, the IC50 came out at 20 µM in assay [1] and 30 µM in assay [2].
`CNN(C)C(=O)Nc1csc(Cc2c(Cl)cccc2Cl)n1` yielded a half-inhibitory concentration (IC50) in assay [2] of more than 100 µM.
The same measure, in the same setting: the same measure for `O=C(NOCc1c(F)c(F)c(F)c(F)c1F)Nc1csc(Cc2c(Cl)cccc2Cl)n1`: more than 100 µM.
For the compound `O=C(Nc1csc(Cc2ccccc2Cl)n1)NN1CCOCC1`, the inhibition in assay [3] worked out at 30%.
For the compound `O=C(Nc1csc(Cc2c(Cl)cccc2Cl)n1)NN1CCCCC1`, the IC50 in assay [1] worked out at 30 µM; in assay [2], 6 µM.
The matching figures for `O=C(Nc1csc(-c2cccs2)n1)NN1CCOCC1`: 10 µM and 30 µM.
The compound `COC[C@H]1CCCN1NC(=O)Nc1csc(Cc2c(Cl)cccc2Cl)n1` had a half-maximal inhibitory concentration (IC50) in assay [2] of more than 100 µM.
Take `CONC(=O)Nc1csc(Cc2c(Cl)cccc2Cl)n1`: the values for the IC50 in assay [1] and in assay [2] were more than 100 µM and 9 µM, respectively.
With `O=C(NOC1CCCCO1)Nc1csc(Cc2c(Cl)cccc2Cl)n1` (stereo unspecified), the IC50 in assay [1] came to 90 µM; in assay [2], 3 µM.
On to `O=C(Nc1csc(-c2ccccc2Cl)n1)NN1CCOCC1`, for which the 50% inhibitory concentration (IC50) in assay [1] turned out to be 10 µM; in assay [2], 30 µM.
Take `O=C(NNc1ccccc1)Nc1csc(Cc2c(Cl)cccc2Cl)n1`: in assay [2], the half-maximal inhibitory concentration (IC50) was more than 100 µM.
Turning to `Cc1cccc(-c2nc(NC(=O)NN3CCOCC3)cs2)c1`, the values for the half-maximal inhibitory concentration (IC50) in assay [1] and in assay [2] were 20 µM and 30 µM, respectively.
Turning to `CN(NC(=O)Nc1csc(Cc2c(Cl)cccc2Cl)n1)c1ccccc1`, the values for the half-inhibitory concentration (IC50) in assay [1] and in assay [2] were 60 µM and 10 µM, respectively.
The matching figures for `CC(C)(C)ONC(=O)Nc1csc(Cc2c(Cl)cccc2Cl)n1`: 15 µM and 1 µM.
As to `CS(=O)(=O)Cc1nc(NC(=O)NN2CCOCC2)cs1`, in assay [3], the inhibition is 35%.
As to `O=C(Nc1csc(CS(=O)(=O)c2ccccn2)n1)NN1CCOCC1`, the figures for the IC50 in assay [1] and in assay [2] were 5 µM and 10 µM, respectively.
Compound `NNC(=O)Nc1csc(Cc2c(Cl)cccc2Cl)n1` displayed an IC50 in assay [2] of more than 100 µM.
Take `CS(=O)(=O)Cc1nc(NC(=O)NOc2ccccc2)cs1`: the results for the IC50 in assay [1] and in assay [2] were 90 µM and 6 µM, respectively.
The matching figures for `Cc1cccc(-c2nc(NC(=O)NOc3ccccc3)cs2)c1`: more than 100 µM and 16 µM.
The like results for `CN(C)NC(=O)Nc1csc(Cc2c(Cl)cccc2Cl)n1` were, in that order, 10 µM and 4 µM.
With `O=C(NOCc1ccccc1)Nc1csc(Cc2c(Cl)cccc2Cl)n1`, the inhibition in assay [4] turned out to be 40%.
With `O=C(Nc1csc(Cc2c(Cl)cccc2Cl)n1)NN1CCOCC1`, the 50% inhibitory concentration (IC50) in assay [1] amounted to 10 µM; in assay [5], 10 µM; in assay [2] it was 1 µM. Further, the Ki (in general, a dissociation constant, usually derived from enzyme kinetics or from competition with a known ligand) in assay [6] amounted to 0.5 µM.
In the case of `O=C(Nc1csc(Cc2c(Cl)cccc2Cl)n1)NN1CCCCCC1`, the 50% inhibitory concentration (IC50) amounted to 70 µM in assay [1] and 10 µM in assay [2].
`Cc1ccc(-c2nc(NC(=O)NN3CCOCC3)cs2)cc1` came in with an IC50 in assay [2] of more than 100 µM.
As to `O=C(NOc1ccccc1)Nc1csc(-c2ccccc2)n1`, the IC50 stood at 35 µM in assay [1] and 8 µM in assay [2].
